The source of these data is PMC5499704 (Journal of medicinal chemistry, 2016).

For data set [1], the system named is MCF-7/TamR. The data set can be described thus: Proliferation of breast cancer cells, MCF-7/TamR. In kind it is cell-based. Particulars: Homo sapiens, MCF7, 120 h, read-out: IC50, proliferation. Put shortly: (§1)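 Cells grown in phenol red-free DMEM with 5% FBS at 37 °C, 5% CO2. MCF-7/TamR cells were derived by prolonged 4-hydroxytamoxifen exposure. Cells seeded at 50000/well, then treated 5 days with test compound at six doses from 10−10 to 10−5 M, with DMSO vehicle. Viable cells counted by Coulter counter. Survival expressed as a percentage of vehicle, and IC50 taken from dose–response curves.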

Data set [2] concerns MCF-7. As to the kind of experiment: Proliferation of breast cancer cells, MCF-7. In kind it is cell-based. Particulars: Homo sapiens, MCF7, 120 h, read-out: IC50, proliferation. In short, it runs like this: as §1
The subject of data set [3] is T47D-kb-Luc cells. The data set can be described thus: T47D-kb-Luc ERE luciferase reporter gene assay. Particulars: at 1 nM, in the presence of 0.01 nM estradiol (E2). In kind it is cell-based, human. Put shortly:
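Stably transfected T47D-kb-Luc reporter cells were stimulated with estradiol at 10−11 M plus test compound at 0.1, 1 or 10 nM. ERE-driven activity was read as relative luciferase units and normalized to the estradiol-only control. Run in quadruplicate in at least three separate experiments, reported as mean ± SD (%).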
In general terms: A reporter such as luciferase makes a cellular process visible.

The nature of data set [4]: Stability in culture media in vitro. In kind it is in vitro ADME. Particulars: dissolved in ethanol then diluted in culture media for an extended period of time.
Data set [5] has as its target T1, ERα (Homo sapiens, UniProt P03372).
T1 sequence (P03372 1-595): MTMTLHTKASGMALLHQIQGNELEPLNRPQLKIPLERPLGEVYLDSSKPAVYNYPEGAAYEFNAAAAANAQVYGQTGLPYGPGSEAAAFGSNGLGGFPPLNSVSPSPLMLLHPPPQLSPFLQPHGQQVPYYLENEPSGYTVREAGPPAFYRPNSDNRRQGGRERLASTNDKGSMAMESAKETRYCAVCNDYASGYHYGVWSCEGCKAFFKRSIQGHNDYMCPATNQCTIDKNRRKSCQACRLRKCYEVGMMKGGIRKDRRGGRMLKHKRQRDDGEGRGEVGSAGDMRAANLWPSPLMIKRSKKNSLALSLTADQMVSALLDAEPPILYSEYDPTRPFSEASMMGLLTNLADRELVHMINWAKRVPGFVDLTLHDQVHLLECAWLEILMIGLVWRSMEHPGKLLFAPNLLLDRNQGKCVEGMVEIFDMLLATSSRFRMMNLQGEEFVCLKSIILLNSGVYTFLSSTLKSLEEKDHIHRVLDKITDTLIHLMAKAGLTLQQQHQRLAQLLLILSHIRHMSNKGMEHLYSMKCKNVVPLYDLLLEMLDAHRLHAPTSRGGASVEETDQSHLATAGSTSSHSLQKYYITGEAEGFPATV
The data set can be described thus: Western blot of ERα downregulation in T47D cells. In kind it is cell-based. Particulars: dose range 0.03–1 μM. (In general: In western blotting, separated proteins are transferred to a membrane and probed.)

For data set [6], the target named is T1, ERα. As to the kind of experiment: Western blot of ERα downregulation in T47D/PKCα cells. In kind it is cell-based. Particulars: dose range 0.03–1 μM.
For data set [7] the following is noted: patients, cited from earlier work.

For `CC/C(=C(\c1ccc(O)cc1)c1ccc(OCCN(C)C)cc1)c1ccccc1` [Compound 4-OHT, 4-hydroxytamoxifen], the figures for the IC50 in data set [1] and in data set [2] were 22 µM and 0.0033 µM, respectively.
`C[C@]12CC[C@@H]3c4ccc(B(O)O)cc4C[C@@H](CCCCCCCCC[S+]([O-])CCCC(F)(F)C(F)(F)F)[C@H]3[C@@H]1CC[C@@H]2O` (stereo partly drawn) [Compound 5, ((7R,8R,9S,13S,14S,17S)-17-Hydroxy-13-methyl-7-(9-((4,4,5,5,5-pentafluoropentyl)sulfinyl)nonyl)-7,8,9,11,12,13,14,15,16,17-deca-hydro-6H-cyclopenta[a]phenanthren-3-yl)boronic Acid]: the “inhibition of E2-induced luciferase (ERE activity)” value in data set [3] is reported as “completely blocking the estrogen response element (ERE) activity”. Further, the “metabolic stability in vitro” value in data set [4] is “metabolic stability was later confirmed in vitro”. Further, the ER downregulation level result in data set [5] and in data set [6] was “greater than 50%” each time.
With `C[C@]12CC[C@@H]3c4ccc(O)cc4C[C@@H](CCCCCCCCC[S+]([O-])CCCC(F)(F)C(F)(F)F)[C@H]3[C@@H]1CC[C@@H]2O` (stereo partly shown) [fulvestrant], the ER downregulation level entry in data set [5] and in data set [6] was “greater than 50%” throughout. The peak blood concentration in data set [7] (500 mg im, FINDER1 and FINDER2 clinical trials ref 3, 5) is on record as less than 25 ng/mL. In addition, the “time to reach steady-state serum concentration” value in data set [7] (im monthly dose of 250 mg ref 4) is “over 3 months”.
